Assay outcomes (PubChem)
LEDGF integ inh: blockers of LEDGF/p75-dependent integrase strand transfer – biochemical, TR-FRET, high throughput, primary screen. 0.64% of 370,000 active. TR-FRET IN-LEDGF/p75 DNA integration, Eu/Cy5. AID 743269, 2014. inhibition, % at 3.7 µM. HIV-1 integrase (with human LEDGF/p75);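 active = inhibition above the screen-wide mean plus 3 SD, cut at about 13% in these data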;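 note: signal is the Cy5 over europium emission ratio at 671 and 618 nm; 0% = plate median of compound wells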
Rin1-Abl PPI inh: inhibitors of Rin1-Abl protein binding, primary screen, biochemical, TR-FRET. Tyrosine-protein kinase ABL1 (Homo sapiens) + Ras and Rab interactor 1 (Homo sapiens), …. inhibition, % at 7.35 µM. 0.4% of 360,000 active; in the data active = inhibition above about 5%, passing the limit was not always enough
Target sequence (P00519 whole entry, looked up): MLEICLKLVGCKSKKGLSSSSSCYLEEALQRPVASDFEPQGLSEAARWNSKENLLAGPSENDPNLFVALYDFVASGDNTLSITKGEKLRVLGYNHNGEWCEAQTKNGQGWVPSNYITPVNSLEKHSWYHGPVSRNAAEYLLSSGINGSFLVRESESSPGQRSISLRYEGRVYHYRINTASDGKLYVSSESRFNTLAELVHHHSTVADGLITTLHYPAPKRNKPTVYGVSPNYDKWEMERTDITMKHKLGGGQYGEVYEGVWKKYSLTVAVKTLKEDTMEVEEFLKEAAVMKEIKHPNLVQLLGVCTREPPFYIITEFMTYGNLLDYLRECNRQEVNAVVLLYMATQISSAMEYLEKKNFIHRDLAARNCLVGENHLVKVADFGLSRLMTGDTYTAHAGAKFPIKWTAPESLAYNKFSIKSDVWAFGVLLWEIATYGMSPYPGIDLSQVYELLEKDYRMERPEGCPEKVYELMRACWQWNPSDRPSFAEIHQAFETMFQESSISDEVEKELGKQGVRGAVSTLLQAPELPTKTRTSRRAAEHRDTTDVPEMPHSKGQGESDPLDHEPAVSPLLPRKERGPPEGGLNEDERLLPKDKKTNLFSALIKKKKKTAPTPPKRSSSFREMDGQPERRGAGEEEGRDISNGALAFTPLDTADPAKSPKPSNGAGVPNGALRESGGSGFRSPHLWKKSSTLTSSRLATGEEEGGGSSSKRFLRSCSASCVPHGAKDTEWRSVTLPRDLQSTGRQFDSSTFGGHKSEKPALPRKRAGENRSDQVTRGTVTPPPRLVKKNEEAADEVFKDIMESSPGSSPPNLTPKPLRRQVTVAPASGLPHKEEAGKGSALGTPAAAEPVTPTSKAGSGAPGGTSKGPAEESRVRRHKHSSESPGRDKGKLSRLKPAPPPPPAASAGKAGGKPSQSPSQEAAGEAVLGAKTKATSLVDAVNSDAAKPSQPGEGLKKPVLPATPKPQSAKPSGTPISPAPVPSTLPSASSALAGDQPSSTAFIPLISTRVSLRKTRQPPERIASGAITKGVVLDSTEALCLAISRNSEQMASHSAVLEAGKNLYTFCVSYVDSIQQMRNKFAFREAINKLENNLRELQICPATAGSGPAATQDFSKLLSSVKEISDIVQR
Target sequence (Q13671 whole entry, looked up): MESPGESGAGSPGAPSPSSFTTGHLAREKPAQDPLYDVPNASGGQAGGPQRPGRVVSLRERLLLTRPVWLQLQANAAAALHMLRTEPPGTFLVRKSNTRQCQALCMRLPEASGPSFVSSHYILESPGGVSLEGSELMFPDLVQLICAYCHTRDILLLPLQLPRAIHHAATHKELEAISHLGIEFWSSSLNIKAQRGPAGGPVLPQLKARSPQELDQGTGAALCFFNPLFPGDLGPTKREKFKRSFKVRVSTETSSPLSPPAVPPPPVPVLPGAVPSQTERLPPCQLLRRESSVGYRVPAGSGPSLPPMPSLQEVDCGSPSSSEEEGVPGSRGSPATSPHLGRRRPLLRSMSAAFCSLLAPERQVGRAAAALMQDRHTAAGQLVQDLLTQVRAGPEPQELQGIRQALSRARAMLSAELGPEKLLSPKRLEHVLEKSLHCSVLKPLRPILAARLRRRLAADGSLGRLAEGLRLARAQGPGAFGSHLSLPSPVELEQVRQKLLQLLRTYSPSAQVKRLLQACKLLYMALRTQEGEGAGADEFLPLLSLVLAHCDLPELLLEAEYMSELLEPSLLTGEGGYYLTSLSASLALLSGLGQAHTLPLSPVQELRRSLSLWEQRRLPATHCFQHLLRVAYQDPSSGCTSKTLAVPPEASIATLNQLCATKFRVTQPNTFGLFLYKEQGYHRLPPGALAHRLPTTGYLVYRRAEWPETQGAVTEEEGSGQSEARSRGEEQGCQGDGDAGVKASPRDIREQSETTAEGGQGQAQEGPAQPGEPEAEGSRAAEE
TDP2 absorb: human TDP2 enzyme inhibitors, primary screen, biochemical, epi absorbance, recombinant enzyme | T5PNP hydrolysis, p-nitrophenol absorbance 415 nm | inhibition, % at 12.8 µM | Tyrosyl-DNA phosphodiesterase 2 (Homo sapiens), O95551 | AID 720702, 2013 | 0.34% of 370,000 active;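 active = inhibition above the mean of all tested compounds plus 3 SD, set per campaign, cut at about 25% in these data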;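 note: 0% = DMSO with enzyme and 100% = buffer with substrate but no TDP2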
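test system = human TDP2 enzyme | input = TDP2 enzyme at 120 nM final | medium = 50 mM Tris-HCl pH 7.5 with Mg2+, KCl, DTT, BSA | also added = T5PNP substrate, 5 mM | times = 2 h at 37 °C | technique = epi absorbance | benchmarks = high control without enzyme, low control DMSO plus TDP2 | replication = each compound tested once, singlicate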
MBD2 inh: inhibitors of MBD2 binding to methylated DNA, primary screen, biochemical, TR-FRET, DNA-binding domain, human; 0.31% of 370,000 active; inhibition, % at 4.4 µM; MBD2 binding to methylated oligonucleotide; in the data active = inhibition above about 13%
UHRF1 binding: UHRF1 methylated DNA binding inhibitors, primary screen, counter-screen for MBD2 inhibitor project, biochemical, TR-FRET, human UHRF1, single concentration; UHRF1 binding to methylated oligo; inhibition, % at 4.4 µM; 0.75% of 370,000 active; in the data active = inhibition above about 21%;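 note: UHRF1 SRA domain binding a hemimethylated CpG hairpin DNA probe; 0% = median of test compound wells and 100% = reference inhibitor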
IN multimer up: HIV-1 IN multimer formation enhancers, counter-screen for LEDGF/p75 integration inhibitor project, biochemical, TR-FRET. 17% of 2,000 active. shares compounds with LEDGF integ inh. TR-FRET HIV-1 integrase multimerization. activation, % at 7.7 µM; in the data active = activation above about 8.9%
TRFRET interf: TR-FRET optical interference artefacts, confirmation, artefact control for LEDGF/p75-dependent integration inhibitor project, biochemical, HIV-1 IN multimerization; shares compounds with LEDGF integ inh; TR-FRET optical interference counterscreen; inhibition, % at 7.7 µM; 2,000 tested, under 10 active;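 active = inhibition above the mean over all tested compounds plus 3 SD, which no compound reached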;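 note: 0% = integrase with antibodies and DMSO and 100% = antibodies without integrase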
LEDGF integ conf: inhibitors of HIV-1 IN-LEDGF/p75 DNA integration, confirmation, biochemical, TR-FRET. inhibition, % at 3.7 µM. 36% of 2,000 active. TR-FRET LEDGF/p75-dependent HIV-1 integration. shares compounds with LEDGF integ inh; in the data active = inhibition above about 14%
* hit, by the source's call; · = not tested or not shown. In the library only some 1.9% were active in any assay of this set; here they are far more common.

SMILES	LEDGF integ inh	Rin1-Abl PPI inh	TDP2 absorb	MBD2 inh	UHRF1 binding	IN multimer up	TRFRET interf	LEDGF integ conf
CCn1c2ccccc2c2cc(NC(=O)COC(=O)c3cc(F)ccc3F)ccc21	2	·	1	-4	2	·	·	·
Cc1noc(/C=C/c2ccco2)c1S(=O)(=O)N1CCC(C(=O)NCc2ccco2)CC1	33*	-4	-4	-8	1	3	-9	1
O=C(Nc1ccc(S(=O)(=O)N2CCCC2)cc1)C1CCN(S(=O)(=O)c2ccc(F)cc2)CC1	-4	0	-2	6	3	·	·	·
O=C(NC1CCCCN(Cc2ccc(Cl)cc2)C1=O)c1ccc(Cl)cc1Cl (configuration not stated)	0	·	1	1	-2	·	·	·
CCOc1ccccc1OCC(=O)NNC(=O)Cn1cnc2c1c(=O)n(C)c(=O)n2C	14*	3	-4	-1	-2	-1	5	3
O=C(Cn1cnc([N+](=O)[O-])n1)c1ccc(O)c(O)c1	40*	0	-17	5	14	9.9*	-35	22*
COc1ccc(CN2C(=O)c3ccccc3C2c2nnnn2C(C)C)cc1OC (configuration not stated)	1	·	-11	-4	-1	·	·	·
CCOC(=O)C(=O)NCc1ccc(/C=C2/N=C(C)C(C(=O)OCC)=C2O)o1	9	-6	-1	-3	-5	·	·	·
CC[C@@]1(C(=O)OC)N[C@H](CN(C)C(=O)Nc2ccccc2)[C@@H]2C(=O)N(C)C(=O)[C@@H]21	-4	2	4	-4	0	·	·	·
CC(=O)N1CCN(c2nc(-c3ccco3)c3c(c2C#N)CC(C)(C)SC3)CC1	22*	-4	0	4	7	-1	6	19*
CN(C)CCCNc1cc(O)c2ncccc2c1	30*	7	14	-6	0	-4	22	40*
COC(=O)[C@]12C[C@H](CC(=O)NCc3cccs3)C(=O)N(Cc3cccc4ccccc34)C1=C[C@H](C1CCCC1)O[C@@H]2C	-1	·	-6	-2	-2	·	·	·
Cc1nc(NC(=O)COC(=O)/C=C/c2ccco2)c(Cl)cc1Cl	33*	-1	-9	-2	19	2	-7	0
S=c1[nH]nc(-c2ccncc2)n1/N=C/C=C/c1ccco1	18*	5	7	0	14	5	-26	33*
CC(=O)O[C@@H]1C=C[C@@H](C#Cc2ccc(C(C)(C)C)cc2)O[C@@H]1COC(=O)Nc1ccccc1	12	·	-8	1	6	·	·	·
CC1=CC(=O)C(Sc2ccc(C)cc2)=CC1=O	17*	-3	-14	-8	-4	5	-25	-2
CCCN1CCC(=O)NC1=S	-2	3	-1	4	1	·	·	·
NC(c1csc(Nc2ccc(C(F)(F)F)cn2)n1)C1CCCCC1 (configuration not stated)	18*	4	-9	-2	-3	0	-1	-4
CC1(C)OC(=O)C(=Cc2ccc(-c3ccc(Cl)c(C(=O)O)c3)o2)C(=O)O1	15*	-4	5	5	35*	15*	-55	20*
